Measurements reported in ChEMBL document CHEMBL1137018 (Antimicrob Agents Chemother, 2007).

Assays:
[1] = AUC (0 to 12 hrs) in human at 400 mg, po bid from day 11 to day 20 pretreated with placebo from day 1 to day 3 followed by washout from day 4 to day 10 followed by 400 mg, po of drug coadministered with placebo from day 21 to day 30; format: ADME, organism-based; parameters: dose 400 mg, time < 12 hr, route oral; settings: plasma
How it was run: (§1)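 Blood (7 ml) drawn on days 20 and 30 at 0.5–12 h postdose, centrifuged at 1,700 x g about 10 min at about 4°C, plasma stored at about –20°C. Validated LC/MS/MS assay; noncompartmental analysis, with Cmax and Tmax read directly from concentration-time data.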

[2] = AUC (0 to 12 hrs) in human at 400 mg, po bid from day 11 to day 20 pretreated with voriconazole 400 mg, po bid on day 1 and 200 mg, po bid on day 2 and 3 followed by washout from day 4 to day 10; format: ADME, organism-based; parameters: dose 400 mg, time < 12 hr, route oral; settings: plasma; how it was run: as §1
[3] = Tmax in human at 400 mg, po bid from day 11 to day 20 pretreated with placebo from day 1 to day 3 followed by washout from day 4 to day 10; format: ADME, organism-based; settings: in vivo; how it was run: as §1
[4] = AUC (0 to 12 hrs) in human at 400 mg, po bid from day 11 to day 20 pretreated with placebo from day 1 to day 3 followed by washout from day 4 to day 10; format: ADME, organism-based; parameters: dose 400 mg, time < 12 hr, route oral; settings: plasma; how it was run: as §1
[5] = Tmax in human at 400 mg, po bid from day 11 to day 20 pretreated with voriconazole 400 mg, po bid on day 1 and 200 mg, po bid on day 2 and 3 followed by washout from day 4 to day 10; format: ADME, organism-based; settings: in vivo; how it was run: as §1
[6] = Cmax in human at 100 mg, po bid from day 11 to day 20 pretreated with voriconazole 400 mg, po bid on day 1 and 200 mg, po bid on day 2 and 3 followed by washout from day 4 to day 10 followed by 100 mg, po of drug coadministered with voriconazole 200 mg, po from day 21 to day 30; format: ADME, organism-based; parameters: dose 100 mg, route oral; settings: in vivo; how it was run: as §1
[7] = Cmax in human at 400 mg, po bid from day 11 to day 20 pretreated with placebo from day 1 to day 3 followed by washout from day 4 to day 10 followed by 400 mg, po of drug coadministered with placebo from day 21 to day 30; format: ADME, organism-based; parameters: dose 400 mg, route oral; settings: in vivo; how it was run: as §1
[8] = Tmax in human at 400 mg, po bid from day 11 to day 20 pretreated with placebo from day 1 to day 3 followed by washout from day 4 to day 10 followed by 400 mg, po of drug coadministered with placebo from day 21 to day 30; format: ADME, organism-based; settings: in vivo; how it was run: as §1
[9] = Tmax in human at 100 mg, po bid from day 11 to day 20 pretreated with voriconazole 400 mg, po bid on day 1 and 200 mg, po bid on day 2 and 3 followed by washout from day 4 to day 10 followed by 100 mg, po of drug coadministered with voriconazole 200 mg, po from day 21 to day 30; format: ADME, organism-based; settings: in vivo
[10] = Cmax in human at 400 mg, po bid from day 11 to day 20 pretreated with voriconazole 400 mg, po bid on day 1 and 200 mg, po bid on day 2 and 3 followed by washout from day 4 to day 10; format: ADME, organism-based; parameters: dose 400 mg, route oral; settings: in vivo; how it was run: as §1
[11] = Tmax in human at 400 mg, po bid from day 11 to day 20 pretreated with voriconazole 400 mg, po bid on day 1 and 200 mg, po bid on day 2 and 3 followed by washout from day 4 to day 10 followed by 400 mg, po of drug coadministered with voriconazole 200 mg, po from day 21 to day 30; format: ADME, organism-based; settings: in vivo; how it was run: as §1
[12] = Tmax in human at 100 mg, po bid from day 11 to day 20 pretreated with voriconazole 400 mg, po bid on day 1 and 200 mg, po bid on day 2 and 3 followed by washout from day 4 to day 10; format: ADME, organism-based; settings: in vivo; how it was run: as §1
[13] = Cmax in human at 400 mg, po bid from day 11 to day 20 pretreated with placebo from day 1 to day 3 followed by washout from day 4 to day 10; format: ADME, organism-based; parameters: dose 400 mg, route oral; settings: in vivo; how it was run: as §1
[14] = AUC (0 to 12 hrs) in human at 100 mg, po bid from day 11 to day 20 pretreated with voriconazole 400 mg, po bid on day 1 and 200 mg, po bid on day 2 and 3 followed by washout from day 4 to day 10; format: ADME, organism-based; parameters: dose 100 mg, time < 12 hr, route oral; settings: plasma; how it was run: as §1
[15] = AUC (0 to 12 hrs) in human at 100 mg, po bid from day 11 to day 20 pretreated with voriconazole 400 mg, po bid on day 1 and 200 mg, po bid on day 2 and 3 followed by washout from day 4 to day 10 followed by 100 mg, po of drug coadministered with voriconazole 200 mg, po from day 21 to day 30; format: ADME, organism-based; parameters: dose 100 mg, time < 12 hr, route oral; settings: plasma; how it was run: as §1
[16] = AUC (0 to 12 hrs) in human at 400 mg, po bid from day 11 to day 20 pretreated with voriconazole 400 mg, po bid on day 1 and 200 mg, po bid on day 2 and 3 followed by washout from day 4 to day 10 followed by 400 mg, po of drug coadministered with voriconazole 200 mg, po from day 21 to day 30; format: ADME, organism-based; parameters: time < 12 hr, dose 400 mg, route oral; settings: plasma; how it was run: as §1
[17] = Cmax in human at 100 mg, po bid from day 11 to day 20 pretreated with voriconazole 400 mg, po bid on day 1 and 200 mg, po bid on day 2 and 3 followed by washout from day 4 to day 10; format: ADME, organism-based; parameters: dose 100 mg, route oral; settings: in vivo; how it was run: as §1
[18] = Cmax in human at 400 mg, po bid from day 11 to day 20 pretreated with voriconazole 400 mg, po bid on day 1 and 200 mg, po bid on day 2 and 3 followed by washout from day 4 to day 10 followed by 400 mg, po of drug coadministered with voriconazole 200 mg, po from day 21 to day 30; format: ADME, organism-based; parameters: dose 400 mg, route oral; settings: in vivo; how it was run: as §1
[19] = test system: Homo sapiens; experiment: Decrease in Cmax of ritonavir in human at 400 mg, po bid on day 1 and 200 mg, po bid on day 2 and 3 followed by 7 days of washout period then treated with ritonavir 100 mg, po for 10 days followed by 200 mg, po of drug coadministered with ritonavir 100 mg, po till day 30; format: ADME, organism-based; settings: in vivo
[20] = Cmax in human at 400 mg, po bid on day 1 and 200 mg, po bid on day 2 and 3 followed by 7 days of washout period then treated with ritonavir 400 mg, po for 10 days followed by 200 mg, po of drug coadministered with 400 mg, po ritonavir till day 30; format: ADME, organism-based; parameters: dose 400 mg, route oral; settings: in vivo
How it was run: (§2)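 Healthy male volunteers. […] Plasma was sampled on days 3 and 30 at 0.5–12 h postdose. Samples were solid-phase extracted and assayed by LC/MS/MS (range 10 to 2,500 ng/ml). Cmax and Tmax were read directly from the data; AUC0-12 was noncompartmental.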

[21] = Tmax in human at 400 mg, po bid on day 1 and 200 mg, po bid on day 2 and 3 followed by 7 days of washout period then treated with ritonavir 100 mg, po for 10 days followed by 200 mg, po of drug coadministered with 100 mg, po ritonavir till day 30; format: ADME, organism-based; settings: in vivo; how it was run: as §2
[22] = AUC (0 to 12 hrs) in human at 400 mg, po bid on day 1 and 200 mg, po bid on day 2 and 3 followed by 7 days of washout period then treated with ritonavir 400 mg, po for 10 days followed by 200 mg, po of drug coadministered with 400 mg, po ritonavir till day 30; format: ADME, organism-based; parameters: time < 12 hr, dose 400 mg, route oral; settings: plasma; how it was run: as §2
[23] = test system: Homo sapiens; experiment: Toxicity in human assessed as mortality at 400 mg, po bid on day 1 and 200 mg, po bid on day 2 and 3 followed by 7 days of washout period then treated with ritonavir 100 mg, po for 10 days followed by 200 mg, po of drug coadministered with ritonavir 100 mg, po till day 30; format: organism-based; settings: in vivo
How it was run: (§3)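 Healthy male subjects were followed for adverse events throughout dosing. Vital signs and 12-lead ECGs were recorded predose and 1, 3 and 8 h after the morning voriconazole dose on days 1, 3, 11, 15, 20, 21, 25 and 30. The baseline was the mean of triplicate day-1 predose ECGs. Safety data were summarized descriptively.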

[24] = test system: Homo sapiens; experiment: Toxicity in human assessed as serious adverse events at 400 mg, po bid on day 1 and 200 mg, po bid on day 2 and 3 followed by 7 days of washout period then treated with ritonavir 100 mg, po for 10 days followed by 200 mg, po of drug coadministered with ritonavir 100 mg, po till day 30; format: organism-based; settings: in vivo; how it was run: as §3
[25] = Tmax in human at 400 mg, po bid on day 1 and 200 mg, po bid on day 2 and 3 measured after 3 days; format: ADME, organism-based; settings: in vivo; how it was run: as §2
[26] = AUC (0 to 12 hrs) in human at 400 mg, po bid on day 1 and 200 mg, po bid on day 2 and 3 followed by 7 days of washout period then treated with ritonavir 100 mg, po for 10 days followed by 200 mg, po of drug coadministered with 100 mg, po ritonavir till day 30; format: ADME, organism-based; parameters: time < 12 hr, dose 400 mg, route oral; settings: plasma; how it was run: as §2
[27] = test system: Homo sapiens; experiment: Toxicity in human assessed as serious adverse events at 400 mg, po bid on day 1 and 200 mg, po bid on day 2 and 3 followed by 7 days of washout period then treated with ritonavir 400 mg, po for 10 days followed by 200 mg, po of drug coadministered with ritonavir 400 mg, po till day 30; format: organism-based; settings: in vivo; how it was run: as §3
[28] = Tmax in human at 400 mg, po bid on day 1 and 200 mg, po bid on day 2 and 3 followed by 7 days of washout period then treated with ritonavir 400 mg, po for 10 days followed by 200 mg, po of drug coadministered with 400 mg, po ritonavir till day 30; format: ADME, organism-based; settings: in vivo; how it was run: as §2
[29] = Cmax in human at 400 mg, po bid on day 1 and 200 mg, po bid on day 2 and 3 measured after 3 days; format: ADME, organism-based; parameters: dose 400 mg, route oral; settings: in vivo; how it was run: as §2
[30] = AUC (0 to 12 hrs) in human at 400 mg, po bid on day 1 and 200 mg, po bid on day 2 and 3 measured after 3 days; format: ADME, organism-based; parameters: dose 400 mg, time < 12 hr, route oral; settings: plasma; how it was run: as §2
[31] = test system: Homo sapiens; experiment: Toxicity in human assessed as mortality at 400 mg, po bid on day 1 and 200 mg, po bid on day 2 and 3 measured after 3 days; format: organism-based; settings: in vivo, 72 h; how it was run: as §3
[32] = Cmax in human at 400 mg, po bid on day 1 and 200 mg, po bid on day 2 and 3 followed by 7 days of washout period then treated with ritonavir 100 mg, po for 10 days followed by 200 mg, po of drug coadministered with 100 mg, po ritonavir till day 30; format: ADME, organism-based; parameters: dose 400 mg, route oral; settings: in vivo; how it was run: as §2
[33] = test system: Homo sapiens; experiment: Toxicity in human assessed as mortality at 400 mg, po bid on day 1 and 200 mg, po bid on day 2 and 3 followed by 7 days of washout period then treated with ritonavir 400 mg, po for 10 days followed by 200 mg, po of drug coadministered with ritonavir 400 mg, po till day 30; format: organism-based; settings: in vivo; how it was run: as §3
[34] = test system: Homo sapiens; experiment: Toxicity in human assessed as serious adverse events at 400 mg, po bid on day 1 and 200 mg, po bid on day 2 and 3 measured after 3 days; format: organism-based; settings: in vivo, 72 h; how it was run: as §3

CC(C)c1nc(CN(C)C(=O)N[C@H](C(=O)N[C@@H](Cc2ccccc2)C[C@H](O)[C@H](Cc2ccccc2)NC(=O)OCc2cncs2)C(C)C)cs1 [RITONAVIR]
AUC at 12 h [1]: 58400 ng·h/mL
AUC at 12 h [2]: 68000 ng·h/mL
Tmax [3]: 1 h
AUC at 12 h [4]: 65300 ng·h/mL
Tmax [5]: 1.5 h
Cmax [6]: 992 ng/mL
Cmax [7]: 10200 ng/mL
Tmax [8]: 1 h
Tmax [9]: 3 h
Cmax [10]: 10700 ng/mL
Tmax [11]: 1 h
Tmax [12]: 1 h
Cmax [13]: 10500 ng/mL
AUC at 12 h [14]: 7810 ng·h/mL
AUC at 12 h [15]: 6430 ng·h/mL
AUC at 12 h [16]: 65900 ng·h/mL
Cmax [17]: 1410 ng/mL
Cmax [18]: 10400 ng/mL

C[C@@H](c1ncncc1F)[C@](O)(Cn1cncn1)c1ccc(F)cc1F [VORICONAZOLE]
Activity [19]: Non-toxic
Cmax [20]: 1220 ng/mL
Tmax [21]: 1.5 h
AUC at 12 h [22]: 4250 ng·h/mL
Activity [23]: Non-toxic
Activity [24]: Non-toxic
Tmax [25]: 1.5 h
AUC at 12 h [26]: 19500 ng·h/mL
Activity [27]: Non-toxic
Tmax [28]: 1 h
Cmax [29]: 3360 ng/mL
AUC at 12 h [30]: 26500 ng·h/mL
Activity [31]: Non-toxic
Cmax [32]: 2810 ng/mL
Activity [33]: Non-toxic
Activity [34]: Non-toxic
